These results are taken from ChEMBL document CHEMBL1134638, “Synthetic 2-aroylindole derivatives as a new class of potent tubulin-inhibitory, antimitotic agents” (J Med Chem, 2001).

pIC50: −log10 of the molar value. In brackets after ≈: the same amount, converted by molar mass. Where only a bound is given, the exact number is not on record here.

In one assay the test system is HeLa. As to the kind of experiment: In vitro inhibitory activity against HeLa/KB cells using XTT proliferation assay. To be noted: Homo sapiens. The assay is classed as functional, cell-based. In a few lines:
(§1)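 XTT proliferation assay measuring cellular metabolic activity after 48 h incubation with compound. Compounds dissolved in DMSO at 1 mg/mL stock. IC50 or estimates obtained by nonlinear regression. Each experiment at least in duplicate.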
(Tetrazolium dyes change colour on reduction, which living cells bring about.)

The target in the next assay is Tubulin beta chain (Bos taurus, UniProt Q6B856). Put plainly: Inhibition of tubulin polymerization. The class given is functional.
Chain of Tubulin beta chain (Q6B856 whole entry): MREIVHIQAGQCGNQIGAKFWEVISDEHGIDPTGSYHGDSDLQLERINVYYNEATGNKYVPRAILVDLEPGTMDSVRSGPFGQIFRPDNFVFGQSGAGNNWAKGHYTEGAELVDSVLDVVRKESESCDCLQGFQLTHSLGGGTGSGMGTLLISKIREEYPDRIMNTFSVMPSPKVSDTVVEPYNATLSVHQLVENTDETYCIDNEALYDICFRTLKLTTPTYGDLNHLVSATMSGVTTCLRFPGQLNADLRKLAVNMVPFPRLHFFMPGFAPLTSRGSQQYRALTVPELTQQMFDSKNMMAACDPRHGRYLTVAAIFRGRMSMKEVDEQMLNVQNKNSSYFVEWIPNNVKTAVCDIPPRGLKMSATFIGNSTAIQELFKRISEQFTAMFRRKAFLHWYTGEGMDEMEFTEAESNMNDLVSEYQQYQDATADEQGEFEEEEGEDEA
The test system of the next assay is SK-OV-3. As to the kind of experiment: In vitro inhibitory activity against SK-OV-3 cells using XTT proliferation assay. The assay is classed as functional, cell-based. As to conditions: Homo sapiens. In a few lines: as §1
The subject of a further assay is Tumor Cell line. Put plainly: Mean cytotoxicity against a panel of human tumor cell lines. The assay is classed as functional. An outline of the steps: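 Modified propidium iodide assay quantifying dead cells by DNA/RNA staining, run on a human tumor cell panel (breast, colon, stomach, lung, melanoma, ovary, renal, soft tissue lines). Growth inhibition expressed as % T/C; IC70 per line from concentration-viability plots. Mean IC70 is the geometric mean across lines; unreached values set to the lowest or highest concentration tested.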

A further assay concerns the target Tubulin (Bos taurus, UniProt Q6B856+Q862L2+Q862F3). Put plainly: Inhibition of tubulin polymerization; No effect at a concentration up to 10 uM. The assay is classed as functional.

Regarding `COc1cc(OC)cc(C(=O)c2cc3cc(OC)ccc3[nH]2)c1`, the pIC50 in the assay on HeLa was 7.72; at Tubulin beta chain it was 6.09; in the assay on SK-OV-3, 7.72.
As for `COc1ccc2[nH]c(C(=O)c3cccc(N)c3)cc2c1`, the pIC50 was 6.47 in the assay with HeLa, 6.00 on Tubulin beta chain and 6.64 in the assay with SK-OV-3.
The matching figures for `COc1ccc2[nH]c(C(=O)c3cccc(F)c3)cc2c1`: 7.59, 6.41 and 7.82.
In the assay with Tumor Cell line, `COc1ccc2[nH]c(C(=O)c3cccc4ccccc34)cc2c1` returned a 70% effect concentration (IC70) of 0.88 µg/mL (≈ 2.92 µM).
Regarding `COc1ccc(C(=O)c2cc3cc(OC)ccc3[nH]2)cc1`, the pIC50 in the assay with HeLa and in the assay with SK-OV-3 was 4.94 in each case. In addition, on Tubulin, the IC50 entry is recorded as “No effect”.
Take `CCCC(=O)Oc1cccc(C(=O)c2cc3cc(OC)ccc3[nH]2)c1`: the pIC50 is 6.57 with HeLa, 6.07 at Tubulin beta chain and 6.62 with SK-OV-3.
The matching figures for `COc1cccc(C(=O)c2cc3cc(C)ccc3[nH]2)c1`: under 4.92, under 5.00 and under 4.92.
As to `COc1ccc2[nH]c(C(=O)c3ccccc3N)cc2c1`, the pIC50 is 5.42 in the assay with HeLa, 5.17 at Tubulin beta chain and 5.42 in the assay with SK-OV-3. In addition, the IC70 in the assay on Tumor Cell line is 1.44 µg/mL (≈ 5.41 µM).
Regarding `COc1cc2c(c(OC)c1OC)-c1ccc(OC)c(=O)cc1[C@@H](NC(C)=O)CC2` [COLCHICINE], the pIC50 with HeLa was 7.64; in the assay with SK-OV-3 it was 7.70.
With `CCCc1ccc(C(=O)c2cc3cc(OC)ccc3[nH]2)cc1`, the pIC50 was under 4.96 in the assay with HeLa, under 5.00 against Tubulin beta chain and under 4.96 in the assay with SK-OV-3.
As for `COc1ccc2[nH]c(C(=O)c3cccc(O)c3)cc2c1`, the negative-log IC50 (pIC50) with HeLa was 6.66; against Tubulin beta chain it was 6.18; with SK-OV-3 it was 6.66.
On to `COc1ccc2[nH]c(C(=O)c3ccc(Cl)cc3)cc2c1`, for which the pIC50 was 5.46 in the assay with HeLa, 5.30 against Tubulin beta chain and 5.76 in the assay with SK-OV-3.
Turning to `COc1ccccc1C(=O)c1cc2cc(C)ccc2[nH]1`, the pIC50 is 6.42 in the assay on HeLa, 5.46 on Tubulin beta chain and 6.12 in the assay on SK-OV-3. The IC70 in the assay with Tumor Cell line worked out at 2.03 µg/mL (≈ 7.65 µM).
For the compound `COc1cc(C(=O)c2cc3ccccc3[nH]2)cc(OC)c1OC`, the pIC50 in the assay with HeLa is 5.19; with SK-OV-3, 5.02. On Tubulin, the IC50 result was “No effect”.
As to `COc1ccc2[nH]c(C(=O)c3ccc(C(C)(C)C)cc3)cc2c1`, the negative-log IC50 (pIC50) in the assay on HeLa and in the assay with SK-OV-3 was under 4.98 throughout. Further, on Tubulin, the IC50 entry was “No effect”.
With `COc1ccc2[nH]c(C(=O)c3cccc(OC(F)(F)F)c3)cc2c1`, the negative logarithm of the IC50 (pIC50) with HeLa was 6.57; against Tubulin beta chain, 5.77; in the assay with SK-OV-3 it was 6.68.
Take `COc1ccc2[nH]c(C(=O)c3ccc(F)cc3)cc2c1`: the figures for the pIC50 with HeLa and in the assay on SK-OV-3 were 5.25 and 5.13, respectively.
As for `COc1cc(OC)c(OC)c(C(=O)c2cc3cc(OC)ccc3[nH]2)c1`, the pIC50 is 5.06 in the assay on HeLa and 5.03 in the assay with SK-OV-3. Moreover, the IC50 result against Tubulin is reported as “No effect”.
With `COc1ccc2[nH]c(C(=O)c3ccccc3OC)cc2c1`, the figures for the pIC50 in the assay with HeLa, against Tubulin beta chain and in the assay with SK-OV-3 were 7.44, 5.89 and 6.96, respectively. In addition, the 70% effect concentration (IC70) in the assay on Tumor Cell line was 0.35 µg/mL (≈ 1.24 µM).
In the case of `COc1ccc2[nH]c(C(=O)c3c(F)cccc3F)cc2c1`, the negative-log IC50 (pIC50) in the assay with HeLa is 5.16; in the assay on SK-OV-3 it was 5.06. In addition, the IC50 entry at Tubulin was “No effect”.
`COc1cc(C(=O)c2cc3cc(C)ccc3[nH]2)cc(OC)c1OC`: the negative logarithm of the IC50 (pIC50) was 7.52 in the assay with HeLa, 6.07 against Tubulin beta chain and 7.52 in the assay on SK-OV-3. In the assay on Tumor Cell line, this compound yielded a concentration for an effect of 70% (IC70) of 1.17 µg/mL (≈ 3.6 µM).
Regarding `COc1ccc2[nH]c(C(=O)c3ccc(OC)c(OC)c3OC)cc2c1`, the pIC50 with HeLa is 7.23; against Tubulin beta chain, under 5.00; in the assay on SK-OV-3 it was 7.06. Moreover, the concentration for an effect of 70% (IC70) in the assay on Tumor Cell line is 0.73 µg/mL (≈ 2.14 µM).
In the case of `COc1ccc2[nH]c(C(=O)c3cccc(OC)c3[N+](=O)[O-])cc2c1`, the figures for the negative logarithm of the IC50 (pIC50) in the assay with HeLa, against Tubulin beta chain and in the assay on SK-OV-3 were under 5.01, under 5.00 and under 5.01, respectively.
Consider `COc1ccc2[nH]c(C(=O)c3ccccc3[N+](=O)[O-])cc2c1`, for which the pIC50 was under 5.00 in the assay with HeLa, under 5.00 at Tubulin beta chain and under 4.97 with SK-OV-3.
Consider `COc1ccc2[nH]c(C(=O)c3cccc([N+](=O)[O-])c3)cc2c1`, for which the negative-log IC50 (pIC50) in the assay with HeLa is 7.00; on Tubulin beta chain it was 6.07; in the assay with SK-OV-3 it was 7.00. The 70% effect level in the assay on Tumor Cell line (IC70) was put at 1.4 µg/mL (≈ 4.73 µM).
`COc1ccc2[nH]c(C(=O)c3cccc([N+](=O)[O-])c3C)cc2c1`: the negative logarithm of the IC50 (pIC50) is under 4.99 in the assay on HeLa, under 5.00 against Tubulin beta chain and under 4.99 in the assay with SK-OV-3.
Regarding `COc1ccc(C(=O)c2cc3cc(OC)ccc3[nH]2)c(OC)c1`, the pIC50 in the assay on HeLa was 7.00; against Tubulin beta chain, 5.25; with SK-OV-3, 5.99. This compound displayed a 70% effect concentration (IC70) in the assay on Tumor Cell line of 1.74 µg/mL (≈ 5.59 µM).
Take `COc1ccc2[nH]c(C(=O)c3ccccc3C)cc2c1`: the pIC50 in the assay on HeLa is 5.92; on Tubulin beta chain it was 5.32; in the assay on SK-OV-3 it was 6.42.
For `COc1ccc2[nH]c(C(=O)c3cccc(N)c3C)cc2c1` the same measures were 4.94, under 5.00 and 4.94.
The matching figures for `COc1ccc2[nH]c(C(=O)c3ccc(OC)c(OC)c3)cc2c1`: 5.88, 6.09 and 5.79.
For `COc1ccc2[nH]c(C(=O)c3cccc(C(F)(F)F)c3)cc2c1` the same measures were 7.52, 5.82 and 7.52.
Consider `COc1ccc2[nH]c(C(=O)c3ccc(Br)cc3)cc2c1`, for which the negative-log IC50 (pIC50) with HeLa is 6.04; on Tubulin beta chain it was 5.37; with SK-OV-3 it was 6.04. The 70% effect level in the assay on Tumor Cell line (IC70) was put at 2.56 µg/mL (≈ 7.75 µM).
As to `COc1ccc2[nH]c(C(=O)c3ccc(Cl)c(Cl)c3)cc2c1`, the pIC50 is 7.00 in the assay with HeLa, 5.60 on Tubulin beta chain and 7.00 in the assay on SK-OV-3. Further, the 70% effect concentration (IC70) with Tumor Cell line amounted to 1.34 µg/mL (≈ 4.19 µM).
In the case of `COc1ccc2[nH]c(C(=O)c3cc(C)ccc3C)cc2c1`, the pIC50 in the assay on HeLa is 6.14; at Tubulin beta chain it was 5.28; with SK-OV-3, 6.14.
`COc1ccc2[nH]c(C(=O)c3cccc(OC)c3OC)cc2c1`: the figures for the negative-log IC50 (pIC50) with HeLa, against Tubulin beta chain and with SK-OV-3 were 5.19, under 5.00 and 5.49, respectively.
On to `COc1ccc2[nH]c(C(=O)c3ccc(C)cc3)cc2c1`, for which the pIC50 with HeLa is 6.42; against Tubulin beta chain, 5.82; in the assay on SK-OV-3, 5.73.
The matching figures for `COc1ccccc1C(=O)c1cc2ccccc2[nH]1`: under 4.90, under 5.00 and under 4.90.
Compound `COc1ccc2c(c1)cc(C(=O)c1ccccc1)n2CCN1CCOCC1` displayed an IC70 in the assay on Tumor Cell line of 2.95 µg/mL (≈ 8.09 µM).
On to `CCc1ccc(C(=O)c2cc3cc(OC)ccc3[nH]2)cc1`, for which the figures for the pIC50 in the assay on HeLa, on Tubulin beta chain and in the assay on SK-OV-3 were 5.05, under 5.00 and 4.94, respectively.
The matching figures for `COc1ccc2[nH]c(C(=O)c3c(F)cccc3Cl)cc2c1`: under 4.98, under 5.00 and under 4.98.
For `COc1ccc2[nH]c(C(=O)c3ccccc3F)cc2c1` the same measures were 6.43, 6.00 and 6.13.

The pIC50 is −log10 of the IC50, conventionally taken in molar units. For orientation: IC70 means the concentration needed for an effect of 70%. The low end stands for an effect from little substance, the high end for a need for much substance.
